Structures are written as SMILES.

In assay [1] the test system is Jurkat. In words: Concentration required to inhibit 50% growth of human Jurkat cells. It is filed as functional, cell-based. The method, boiled down:
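Jurkat leukemia (JLC) cells seeded at 3.75 × 10^3 cells/well and exposed to drug for 4 days; growth measured by sulforhodamine assay. IC50 = drug concentration (nM) reducing cell number to 50% of control cultures. Independent assays in duplicate, coefficients of variation ca. 25%.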

Assay [2] has as its system Lewis lung carcinoma cell line. In words: Inhibitory activity of tested against Murine Lewis lung carcinoma. It counts as functional, cell-based. The note with it: Mus musculus. The method, boiled down:
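Lewis lung carcinoma (LLTC) cells at 10^3 cells/well, 4-day continuous drug exposure, growth read by sulforhodamine assay. IC50 (nM) = concentration giving 50% of control cell number. Duplicate independent assays, CV ca. 25%.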

Assay [3] has as its system Jurkat. In words: Ratio of inhibitory activity against amsacrine resistant jurkat cells to inhibitory activity against wild type human jurkat cells. It is filed as functional. Summed up: (§1)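 Wild-type Jurkat (JLC) and its amsacrine-resistant (JLA) or doxorubicin-resistant (JLD) sublines each seeded at 3.75 × 10^3 cells/well, 4 days with drug, sulforhodamine read-out. IC50 (nM) for 50% of control cell number; ratio = resistant-line IC50 divided by JLC IC50. Duplicate assays, CV ca. 25%.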

A further assay has as its system P388. In words: Inhibitory activity against Murine […]. It counts as functional, cell-based. Conditions: Mus musculus. The method, boiled down:
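Murine P388 leukemia cells seeded at 4.5 × 10^3 cells/well, cultured 3 days with drug; growth measured by [3H]TdR uptake. IC50 = drug concentration (nM) reducing cell number to 50% of controls. Independent assays in duplicate, CV ca. 25%.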

Assay [4] concerns Jurkat. In words: Ratio of inhibitory activity against doxorubicin resistant jurkat cells to inhibitory activity against wild type human jurkat cells. It counts as functional. Summed up:
as §1

The next assay concerns NCI/ADR-RES. In words: inhibitory activity against multi drug resistant NCI/ADR cell line. It counts as functional. Conditions: Homo sapiens. Summed up: (§2)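 Tested in the NCI human cell line panel. GI50 = drug concentration (nM) giving growth inhibition to 50% of controls; values below 10 nM were taken as 10 nM in calculations.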
The test system of the next assay is MCF7. In words: inhibitory activity against multi drug resistant MCF cell line. Conditions: Homo sapiens, in the assay text read “MCF7 cell line” for “multi drug resistant MCF cell line”. It counts as functional. The method, boiled down:
as §2

Another assay has as its system HCT-116. In words: inhibitory activity against colon HCT116 cell line. It is filed as functional. Conditions: Homo sapiens. The method, boiled down: as §2
A further assay concerns CAKI-1. In words: inhibitory activity against renal tumor […] cell line. It counts as functional. Conditions: Homo sapiens. Summed up:
as §2

The test system of another assay is HT-29. In words: inhibitory activity against colon HT-29 cell line. Conditions: Homo sapiens. It counts as functional. Summed up: as §2
In a further assay the test system is SK-OV-3. In words: inhibitory activity against ovarian carcinoma SKOV3 cell line. It is filed as functional. The note with it: Homo sapiens. Summed up: as §2

Turning to `Cc1cccc2cc3c(Cl)ccc(C(=O)NCCCN(C)CCCNC(=O)c4ccc(Cl)c5cc6cccc(C)c6nc45)c3nc12`, the IC50 (commonly the concentration needed to halve the response being measured) was 12 nM in the assay with Jurkat [1], 6 nM in assay [2] and 48 nM in the assay with P388. Besides, the values for the Ratio with Jurkat [3] and with Jurkat [4] were 0.3 and 0.6, respectively.
Taken in the same sequence, the figures for `CN(CCCNC(=O)c1cccc2cc3cc(Cl)ccc3nc12)CCCNC(=O)c1cccc2cc3cc(Cl)ccc3nc12` were 136 nM, 46 nM, 170 nM, 0.8 and 0.9.
For `CC(C)c1ccc2nc3c(C(=O)NCCCN(C)CCCNC(=O)c4cccc5cc6cc(C(C)C)ccc6nc45)cccc3cc2c1`, the IC50 came to 2080 nM in the assay on Jurkat [1], 2080 nM in assay [2] and 1450 nM in the assay on P388. In addition, the Ratio in the assay on Jurkat [3] and in the assay on Jurkat [4] was 1.1 throughout.
`CCc1ccc2nc3c(C(=O)NCCCN(C)CCCNC(=O)c4cccc5cc6cc(CC)ccc6nc45)cccc3cc2c1`: the half-maximal inhibitory concentration (IC50) in the assay on Jurkat [1] is 1640 nM; in [2], 770 nM; with P388 it was 1080 nM. Moreover, the Ratio in the assay with Jurkat [3] is listed as 0.9; in the assay with Jurkat [4] it was 1.4.
Taken in the same sequence, the figures for `COc1ccc2cc3cccc(C(=O)NCCCN(C)CCCNC(=O)c4cccc5cc6ccc(OC)cc6nc45)c3nc2c1` were 51 nM, 20 nM, 76 nM, 0.5 and 0.8.
For the compound `CN(CCCNC(=O)c1cccc2cc3ccc(F)cc3nc12)CCCNC(=O)c1cccc2cc3ccc(F)cc3nc12`, the concentration for half-maximal inhibition (IC50) with Jurkat [1] amounted to 52 nM; in assay [2] it was 20 nM; in the assay on P388, 24 nM. Further, the Ratio came to 0.6 in the assay with Jurkat [3] and 0.9 with Jurkat [4].
As for `Cc1ccc2cc3cccc(C(=O)NCCCN(C)CCCNC(=O)c4cccc5cc6ccc(C)cc6nc45)c3nc2c1`, the half-maximal inhibitory concentration (IC50) was 177 nM with Jurkat [1], 56 nM in [2] and 345 nM with P388. For the same compound, the Ratio with Jurkat [3] was found to be 0.7; in the assay on Jurkat [4], 0.9. For the same compound, the GI50 (in general, the concentration at which growth is held to half of that of the control) in the assay on NCI/ADR-RES was found to be 407 nM; with MCF7, 530 nM; in the assay with HCT-116 it was 130 nM; in the assay on CAKI-1 it was 669 nM; with HT-29, 62 nM; with SK-OV-3 it was 3040 nM.
With `CN(CCCNC(=O)c1cccc2cc3cc(F)ccc3nc12)CCCNC(=O)c1cccc2cc3cc(F)ccc3nc12`, the IC50 in the assay on Jurkat [1] came out at 96 nM; in assay [2], 32 nM; in the assay with P388 it was 140 nM. Besides, the Ratio in the assay with Jurkat [3] worked out at 0.6; in the assay on Jurkat [4], 0.8.
Regarding `CN(CCCNC(=O)c1cccc2cc3cc(N(C)C)ccc3nc12)CCCNC(=O)c1cccc2cc3cc(N(C)C)ccc3nc12`, the values for the 50% inhibitory concentration (IC50) (in the assay with Jurkat [1]; in assay [2]; with P388) were 760 nM, 183 nM and 970 nM, respectively. The figures for the Ratio in the assay with Jurkat [3] and in the assay on Jurkat [4] were 1 and 0.9, respectively.
As to `Cc1cc(C)c2nc3c(C(=O)NCCCN(C)CCCNC(=O)c4cccc5cc6cc(C)cc(C)c6nc45)cccc3cc2c1`, the IC50 in the assay on Jurkat [1] worked out at 105 nM; in assay [2] it was 20 nM; in the assay with P388, 210 nM. The Ratio stood at 0.5 with Jurkat [3] and 0.8 in the assay on Jurkat [4].
Regarding `CN(CCCNC(=O)c1cc(Cl)cc2cc3ccccc3nc12)CCCNC(=O)c1cc(Cl)cc2cc3ccccc3nc12`, the half-inhibitory concentration (IC50) with Jurkat [1] is 46 nM; in assay [2] it was 5.9 nM; in the assay with P388, 113 nM. Besides, the Ratio in the assay with Jurkat [3] is recorded as 0.7; with Jurkat [4], 0.9.
In the case of `CN(CCCNC(=O)c1cccc2cc3cc(Br)ccc3nc12)CCCNC(=O)c1cccc2cc3cc(Br)ccc3nc12`, the IC50 with Jurkat [1] came to 226 nM; in assay [2], 35 nM; in the assay with P388, 225 nM. Besides, the results for the Ratio in the assay with Jurkat [3] and in the assay with Jurkat [4] were 0.7 and 0.9, respectively.
With `CN(CCCNC(=O)c1cccc2cc3ccc(Br)cc3nc12)CCCNC(=O)c1cccc2cc3ccc(Br)cc3nc12`, the IC50 was 58 nM in the assay on Jurkat [1], 18 nM in [2] and 49 nM in the assay on P388. Besides, the Ratio in the assay with Jurkat [3] is listed as 0.6; in the assay on Jurkat [4], 0.9.
Turning to `CN(CCCNC(=O)c1cccc2cc3ccc(C(F)(F)F)cc3nc12)CCCNC(=O)c1cccc2cc3ccc(C(F)(F)F)cc3nc12`, the IC50 in the assay on Jurkat [1] was 355 nM; in assay [2], 160 nM; in the assay on P388 it was 9600 nM. Moreover, the Ratio in the assay with Jurkat [3] is listed as 0.6; with Jurkat [4], 1.1.
For the compound `Cc1cc(C(=O)NCCCN(C)CCCNC(=O)c2cc(C)cc3cc4ccccc4nc23)c2nc3ccccc3cc2c1`, the concentration for half-maximal inhibition (IC50) in the assay on Jurkat [1] stood at 255 nM; in [2], 67 nM; with P388, 220 nM. The Ratio with Jurkat [3] came to 0.7; with Jurkat [4] it was 1.1. Moreover, the GI50 in the assay on NCI/ADR-RES is 657 nM; with MCF7, 546 nM; in the assay with HCT-116, under 10 nM; with CAKI-1, 247 nM; in the assay on HT-29, 265 nM; in the assay on SK-OV-3, 460 nM.
Regarding `CC(C)c1cccc2cc3cccc(C(=O)NCCCN(C)CCCNC(=O)c4cccc5cc6cccc(C(C)C)c6nc45)c3nc12`, the IC50 turned out to be 2080 nM in the assay on Jurkat [1], 1050 nM in [2] and 2760 nM in the assay with P388. In addition, the results for the Ratio in the assay on Jurkat [3] and in the assay on Jurkat [4] were 0.9 and 1.1, respectively.
`CN(CCCNC(=O)c1cccc2cc3cc(C(C)(C)C)ccc3nc12)CCCNC(=O)c1cccc2cc3cc(C(C)(C)C)ccc3nc12`: the IC50 with Jurkat [1] came to 1070 nM; in assay [2] it was 1400 nM; in the assay with P388, 1760 nM. For the same compound, the Ratio with Jurkat [3] and in the assay with Jurkat [4] was 1.1 each time.
For `CN(CCCNC(=O)c1cccc2cc3ccc(N(C)C)cc3nc12)CCCNC(=O)c1cccc2cc3ccc(N(C)C)cc3nc12`, the results for the IC50 (in the assay on Jurkat [1]; in assay [2]; with P388) were 225 nM, 320 nM and 760 nM, respectively. Also, the Ratio with Jurkat [3] is listed as 0.3; with Jurkat [4], 0.6.
For the compound `CN(CCCNC(=O)c1cccc2cc3cc(-c4ccccc4)ccc3nc12)CCCNC(=O)c1cccc2cc3cc(-c4ccccc4)ccc3nc12`, the half-maximal inhibitory concentration (IC50) with Jurkat [1] worked out at 1020 nM; in assay [2] it was 610 nM; with P388, 710 nM. The results for the Ratio in the assay on Jurkat [3] and in the assay on Jurkat [4] were 1 and 1.1, respectively.
In the case of `COc1ccc2nc3c(C(=O)NCCCN(C)CCCNC(=O)c4cccc5cc6cc(OC)ccc6nc45)cccc3cc2c1`, the results for the IC50 (in the assay on Jurkat [1]; in assay [2]; in the assay with P388) were 147 nM, 20 nM and 132 nM, respectively. Further, the Ratio in the assay on Jurkat [3] worked out at 0.7; with Jurkat [4], 1.1.
As to `CN(CCCNC(=O)c1cccc2cc3cccc(N(C)C)c3nc12)CCCNC(=O)c1cccc2cc3cccc(N(C)C)c3nc12`, the half-inhibitory concentration (IC50) worked out at 180 nM in the assay on Jurkat [1], 670 nM in [2] and 2130 nM in the assay with P388. Moreover, the Ratio with Jurkat [3] came out at 0.7; with Jurkat [4] it was 0.9.
In the case of `COc1cccc2cc3cccc(C(=O)NCCCN(C)CCCNC(=O)c4cccc5cc6cccc(OC)c6nc45)c3nc12`, the 50% inhibitory concentration (IC50) in the assay with Jurkat [1] is 345 nM; in assay [2], 170 nM; with P388, 430 nM. Moreover, the Ratio in the assay with Jurkat [3] is recorded as 0.5; with Jurkat [4], 0.8. Besides, the GI50 stood at 1390 nM with NCI/ADR-RES; 394 nM with MCF7; 330 nM in the assay with HCT-116; 1490 nM in the assay with CAKI-1; 103 nM with HT-29; 12000 nM with SK-OV-3.
With `Cc1ccc(C(=O)NCCCN(C)CCCNC(=O)c2ccc(C)c3cc4cccc(C)c4nc23)c2nc3c(C)cccc3cc12`, the IC50 with Jurkat [1] came out at 3.9 nM; in [2], 1.4 nM; in the assay on P388, 21 nM. The Ratio in the assay with Jurkat [3] was 0.3; in the assay with Jurkat [4] it was 0.7.
Turning to `CN(CCCNC(=O)c1ccc(Cl)c2cc3ccccc3nc12)CCCNC(=O)c1ccc(Cl)c2cc3ccccc3nc12`, the results for the IC50 (in the assay with Jurkat [1]; in assay [2]; in the assay with P388) were 127 nM, 42 nM and 400 nM, respectively. Moreover, the Ratio in the assay on Jurkat [3] was 0.6; in the assay on Jurkat [4], 1.
As to `Cc1ccc(Cl)c2cc3cccc(C(=O)NCCCN(C)CCCNC(=O)c4cccc5cc6c(Cl)ccc(C)c6nc45)c3nc12`, the 50% inhibitory concentration (IC50) with Jurkat [1] is 20 nM; in [2], 8.8 nM; with P388, 41 nM. The Ratio was 0.5 in the assay on Jurkat [3] and 0.7 in the assay on Jurkat [4].
`COc1cc(NS(C)(=O)=O)ccc1Nc1c2ccccc2nc2ccccc12` [AMSACRINE] showed an IC50 in assay [2] of 12 nM. The Ratio in the assay with Jurkat [3] was 85; in the assay with Jurkat [4], 74.
For `COc1cccc2c1C(=O)c1c(O)c3c(c(O)c1C2=O)C[C@@](O)(C(=O)CO)C[C@@H]3O[C@H]1C[C@H](N)[C@H](O)[C@H](C)O1` [DOXORUBICIN], the half-inhibitory concentration (IC50) was 22 nM in assay [2] and 31 nM in the assay with P388. Further, the values for the Ratio in the assay with Jurkat [3] and in the assay with Jurkat [4] were 4.4 and 13, respectively.

For the origin of these results see ChEMBL document CHEMBL1132256, “Structure-activity relationships for substituted bis(acridine-4-carboxamides): a new class of anticancer agents” (J Med Chem, 1999).
